Data set [1] deals with T1, CYP2B6 (Homo sapiens, UniProt P20813).
T1 sequence (P20813 whole entry): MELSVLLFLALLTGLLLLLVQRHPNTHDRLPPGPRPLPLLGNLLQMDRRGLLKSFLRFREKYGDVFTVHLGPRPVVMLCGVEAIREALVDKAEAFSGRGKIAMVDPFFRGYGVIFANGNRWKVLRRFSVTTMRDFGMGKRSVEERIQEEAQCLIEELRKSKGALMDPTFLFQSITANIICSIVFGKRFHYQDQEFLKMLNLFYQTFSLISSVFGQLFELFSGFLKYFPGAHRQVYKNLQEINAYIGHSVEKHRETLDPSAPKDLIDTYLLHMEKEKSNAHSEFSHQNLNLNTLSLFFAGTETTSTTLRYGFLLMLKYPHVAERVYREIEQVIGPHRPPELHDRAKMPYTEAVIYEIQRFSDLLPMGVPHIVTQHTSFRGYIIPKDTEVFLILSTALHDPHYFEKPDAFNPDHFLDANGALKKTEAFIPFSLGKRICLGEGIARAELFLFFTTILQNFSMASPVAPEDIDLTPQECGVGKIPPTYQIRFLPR
Nature of the data set: Time dependent inhibition of CYP2B6 (unknown origin) at 30 uM by LC/MS system. In kind it is ADME. The method in brief:
(§1)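 CYP2B6 in human liver microsomes (1.0 mg/mL in preincubation), 0.1 M sodium phosphate, NADPH-generating system. Preincubation 0 or 30 min, then ten-fold dilution into incubation solution containing 50 μM bupropion (final) for 10 min. Activity is expressed as percent of the matched no-inhibitor control. % inactivation = 100 × [1 − control(30 min)/control(0 min)]; threshold 10%.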

Data set [2] relates to Liver microsome. Nature of the data set: Covalent binding in human liver microsomes measured per mg of protein using radiolabelled compound at 10 uM after 1 hr incubation by liquid scintillation counting. (In general: Liver microsomes are vesicles of endoplasmic reticulum, rich in cytochrome P450 enzymes.)
Data set [3] concerns Liver microsome. The experiment in a line: Metabolic activation in human liver microsomes assessed as [3H]GSH adduct formation rate measured per mg of protein at 100 uM by [3H]GSH trapping assay.
The target of data set [4] is T2, CYP3A4 (Homo sapiens, UniProt P08684). Nature of the data set: Time dependent inhibition of CYP3A4 (unknown origin) at 10 uM by LC/MS system. In kind it is ADME. A digest of the protocol:
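CYP3A4: human liver microsomes at 0.5 mg/mL in preincubation, 0.1 M sodium phosphate, NADPH-generating system, 0 or 30 min. Ten-fold dilution into incubation with 2.5 μM midazolam (final), 10 min. Each value is relative to the matched control without inhibitor. % enzyme inactivation = 100 × [1 − %control(30 min)/%control(0 min)]; 10% threshold.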

Data set [5] deals with T3, CYP2C9 (Homo sapiens, UniProt P11712). Nature of the data set: Time dependent inhibition of CYP2C9 (unknown origin) at 30 uM by LC/MS system. In kind it is ADME. The method in brief: (§2)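 Human liver microsomes at 1.0 mg/mL were preincubated 0 or 30 min with compound and NADPH-generating system in 0.1 M sodium phosphate, then diluted ten-fold into incubation containing 200 μM tolbutamide (final) for 10 min to probe CYP2C9. Percent of matched no-inhibitor control was determined at each time. Inactivation = 100 × [1 − ratio of 30-min to 0-min values]; 10% threshold.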
T3 sequence (P11712 whole entry): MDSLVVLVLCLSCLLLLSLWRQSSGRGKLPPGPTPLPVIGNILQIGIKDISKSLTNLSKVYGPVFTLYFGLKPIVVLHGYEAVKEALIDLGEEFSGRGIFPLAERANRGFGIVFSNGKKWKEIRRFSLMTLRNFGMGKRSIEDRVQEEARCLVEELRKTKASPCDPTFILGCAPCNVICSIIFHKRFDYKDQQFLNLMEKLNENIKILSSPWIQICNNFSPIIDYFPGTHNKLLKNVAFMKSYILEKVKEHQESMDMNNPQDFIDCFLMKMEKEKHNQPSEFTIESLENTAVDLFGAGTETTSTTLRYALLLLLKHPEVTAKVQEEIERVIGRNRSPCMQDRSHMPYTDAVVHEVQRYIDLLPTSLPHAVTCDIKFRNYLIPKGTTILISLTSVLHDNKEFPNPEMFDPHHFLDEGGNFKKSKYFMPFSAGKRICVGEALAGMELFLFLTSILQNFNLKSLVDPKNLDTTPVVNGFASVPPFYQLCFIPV

Data set [6] deals with T4, CYP2D6 (Homo sapiens, UniProt P10635). The experiment in a line: Time dependent inhibition of CYP2D6 (unknown origin) at 30 uM by LC/MS system. The data set is classed as ADME. The method in brief: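 Preincubation with HLMs at 1.0 mg/mL in 0.1 M sodium phosphate plus NADPH-generating system for 0 or 30 min, then tenfold dilution into incubation containing 30 μM dextromethorphan for 10 min; chromatographic read-out. Activity relative to controls without inhibitor; inactivation = 100×[1 − %control(30 min)/%control(0 min)], threshold 10%. Initial 100 μM lowered where reversible inhibition was strong.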
T4 sequence (P10635 whole entry): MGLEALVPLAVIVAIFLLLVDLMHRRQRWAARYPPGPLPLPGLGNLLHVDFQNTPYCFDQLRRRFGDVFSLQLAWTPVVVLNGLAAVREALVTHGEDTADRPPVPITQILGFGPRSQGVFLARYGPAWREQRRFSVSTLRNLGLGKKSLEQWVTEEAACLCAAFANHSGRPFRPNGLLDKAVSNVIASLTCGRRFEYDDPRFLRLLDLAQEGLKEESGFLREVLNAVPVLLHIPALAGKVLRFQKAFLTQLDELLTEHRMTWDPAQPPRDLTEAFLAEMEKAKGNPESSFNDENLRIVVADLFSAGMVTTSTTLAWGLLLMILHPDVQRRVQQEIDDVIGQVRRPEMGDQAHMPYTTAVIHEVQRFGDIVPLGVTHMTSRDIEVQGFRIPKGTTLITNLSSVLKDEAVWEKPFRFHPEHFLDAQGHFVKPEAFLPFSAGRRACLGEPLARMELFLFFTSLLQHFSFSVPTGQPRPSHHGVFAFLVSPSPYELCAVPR

A further data set has as its target T5, CYP1A2 (Homo sapiens, UniProt P05177).
T5 sequence (P05177 whole entry): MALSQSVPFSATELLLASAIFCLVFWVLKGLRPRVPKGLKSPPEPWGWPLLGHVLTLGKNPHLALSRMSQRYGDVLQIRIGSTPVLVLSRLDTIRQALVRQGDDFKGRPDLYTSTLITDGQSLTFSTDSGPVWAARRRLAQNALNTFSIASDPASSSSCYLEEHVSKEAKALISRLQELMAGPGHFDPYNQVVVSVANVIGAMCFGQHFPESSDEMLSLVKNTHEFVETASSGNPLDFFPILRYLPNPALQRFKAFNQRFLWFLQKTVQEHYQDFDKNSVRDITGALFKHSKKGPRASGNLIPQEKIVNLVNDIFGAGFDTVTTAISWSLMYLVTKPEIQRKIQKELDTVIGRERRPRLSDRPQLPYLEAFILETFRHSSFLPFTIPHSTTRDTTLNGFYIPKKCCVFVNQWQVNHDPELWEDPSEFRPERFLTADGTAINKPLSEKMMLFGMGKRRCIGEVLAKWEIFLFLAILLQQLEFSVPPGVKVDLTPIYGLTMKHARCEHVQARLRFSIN
Nature of the data set: in vitro.

The target of the next data set is CYP2C19 (Homo sapiens, UniProt P33261). The experiment in a line: in vitro.
CYP2C19, sequence (P33261 whole entry): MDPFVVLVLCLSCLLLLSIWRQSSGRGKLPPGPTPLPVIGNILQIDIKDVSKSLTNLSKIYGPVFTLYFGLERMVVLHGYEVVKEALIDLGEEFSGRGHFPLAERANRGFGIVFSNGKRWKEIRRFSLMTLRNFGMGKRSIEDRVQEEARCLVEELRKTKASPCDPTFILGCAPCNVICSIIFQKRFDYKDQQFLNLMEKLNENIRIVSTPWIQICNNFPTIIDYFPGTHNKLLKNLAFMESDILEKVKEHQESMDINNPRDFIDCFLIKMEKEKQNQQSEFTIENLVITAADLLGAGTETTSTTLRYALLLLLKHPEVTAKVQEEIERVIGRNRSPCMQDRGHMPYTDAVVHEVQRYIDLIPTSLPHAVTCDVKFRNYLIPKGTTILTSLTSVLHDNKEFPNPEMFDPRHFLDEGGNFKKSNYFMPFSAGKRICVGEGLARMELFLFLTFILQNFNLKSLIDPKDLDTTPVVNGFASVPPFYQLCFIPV
In data set [7] the target is T6, CYP2C8 (Homo sapiens, UniProt P10632).
T6 sequence (P10632 whole entry): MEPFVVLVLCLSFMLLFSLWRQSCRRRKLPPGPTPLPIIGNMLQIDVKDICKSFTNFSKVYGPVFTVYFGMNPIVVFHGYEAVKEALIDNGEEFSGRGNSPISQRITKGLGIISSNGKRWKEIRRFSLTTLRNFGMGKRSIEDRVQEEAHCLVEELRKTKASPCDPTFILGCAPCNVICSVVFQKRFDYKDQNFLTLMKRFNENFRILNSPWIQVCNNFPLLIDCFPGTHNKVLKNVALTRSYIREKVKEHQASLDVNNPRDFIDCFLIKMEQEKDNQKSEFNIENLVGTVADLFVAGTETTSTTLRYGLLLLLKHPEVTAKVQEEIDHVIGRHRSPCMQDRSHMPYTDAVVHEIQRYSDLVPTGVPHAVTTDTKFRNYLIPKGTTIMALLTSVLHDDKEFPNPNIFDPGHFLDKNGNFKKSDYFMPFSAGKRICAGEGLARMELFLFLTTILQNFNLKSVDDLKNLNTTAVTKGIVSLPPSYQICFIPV
Nature of the data set: in vitro.

The target in data set [8] is T6, CYP2C8. Nature of the data set: Time dependent inhibition of CYP2C8 (unknown origin) at 30 uM by LC/MS system. The data set is classed as ADME. The method in brief: (§3)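 CYP2C8 in human liver microsomes (1.0 mg/mL in preincubation), 0.1 M sodium phosphate, NADPH-generating system. Preincubation 0 or 30 min, then ten-fold dilution into incubation with 10 μM paclitaxel (final) for 10 min. Activity is taken relative to the matched no-inhibitor control. % inactivation = 100 × [1 − %control(30 min)/%control(0 min)]; threshold 10%.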

Data set [9] in a line: Intrinsic clearance for reactive metabolites formation per mg of protein based on cytochrome P450 (unknown origin) inactivation rate by TDI assay. As to conditions: human.
The nature of data set [10]: Intrinsic clearance for reactive metabolites formation assessed as summation of [3H]GSH adduct formation rate-based reactive metabolites formation and cytochrome P450 (unknown origin) inactivation rate-based reactive metabolites formation. To be noted: human.
For data set [11], the target named is T1, CYP2B6. Nature of the data set: in vitro.
The target in data set [12] is T3, CYP2C9. The experiment in a line: in vitro.
The target in data set [13] is T4, CYP2D6. The experiment in a line: in vitro.
The target in data set [14] is T2, CYP3A4. Nature of the data set: in vitro.
Data set [15] deals with T6, CYP2C8. Nature of the data set: Time dependent inhibition of CYP2C8 (unknown origin) at 10 uM by LC/MS system. In kind it is ADME. The method in brief:
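CYP2C8 in human liver microsomes (1.0 mg/mL in preincubation), 0.1 M sodium phosphate, NADPH-generating system. Preincubation 0 or 30 min, then ten-fold dilution into incubation with 10 μM paclitaxel (final) for 10 min.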

In data set [16] the test system is Liver microsome. As to conditions: human, microsomes, 100 µM.
Data set [17] deals with T1, CYP2B6. Nature of the data set: Time dependent inhibition of CYP2B6 (unknown origin) at 10 uM by LC/MS system. The data set is classed as ADME. The method in brief:
as §1

In data set [18] the target is T6, CYP2C8. The experiment in a line: Time dependent inhibition of CYP2C8 (unknown origin) at 3 uM by LC/MS system. In kind it is ADME. A digest of the protocol:
as §3

For data set [19], the target named is T3, CYP2C9. Nature of the data set: Time dependent inhibition of CYP2C9 (unknown origin) at 10 uM by LC/MS system. In kind it is ADME. A digest of the protocol:
as §2

These results are taken from ChEMBL document CHEMBL3526118, “Combination of GSH trapping and time-dependent inhibition assays as a predictive method of drugs generating highly reactive metabolites” (Drug Metab Dispos, 2011).

T2 sequence (P08684 whole entry): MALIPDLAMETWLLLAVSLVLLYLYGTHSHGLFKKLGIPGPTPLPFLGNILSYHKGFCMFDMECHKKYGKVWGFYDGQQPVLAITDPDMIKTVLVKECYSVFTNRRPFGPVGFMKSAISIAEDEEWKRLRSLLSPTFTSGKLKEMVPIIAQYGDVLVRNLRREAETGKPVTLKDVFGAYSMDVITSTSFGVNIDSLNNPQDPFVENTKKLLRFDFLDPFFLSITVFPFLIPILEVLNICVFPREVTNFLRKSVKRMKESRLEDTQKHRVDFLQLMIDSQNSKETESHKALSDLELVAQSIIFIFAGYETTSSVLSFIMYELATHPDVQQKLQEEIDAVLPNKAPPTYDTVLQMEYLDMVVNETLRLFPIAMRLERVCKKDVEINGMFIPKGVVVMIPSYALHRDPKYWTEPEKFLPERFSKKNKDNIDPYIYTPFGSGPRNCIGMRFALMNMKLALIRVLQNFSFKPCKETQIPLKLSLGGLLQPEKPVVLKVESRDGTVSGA

For orientation: inhibition means the relative decrease from the control value, in per cent. Low values mean a response near the control, high ones a response far below the control. Consider `Cc1ccc(-c2cc(C(F)(F)F)nn2-c2ccc(S(N)(=O)=O)cc2)cc1` [CELECOXIB], for which the inhibition at 30 µM against CYP2B6 [1], at CYP2C9 [5] and on CYP2D6 [6] was less than 10% in each case. In addition, in the data set on Liver microsome [2], the PB is on record as 13 pmol. Further, the Drug metabolism result in the data set with Liver microsome [3] is on record as “metabolite_not_detected”. Moreover, the inhibition at 10 µM at CYP3A4 [4] is less than 10%. For the same molecule, the inhibition at 100 µM against CYP1A2, at CYP2C19 (microsomes) and against CYP2C8 [7] was less than 10% each time.
For `CCc1ccc(CCOc2ccc(CC3SC(=O)NC3=O)cc2)nc1` (stereo unspecified) [PIOGLITAZONE], in the data set on Liver microsome [2], the PB worked out at 353 pmol. In the data set with Liver microsome [3], the Drug metabolism entry is “metabolite_not_detected”. In addition, the inhibition at 30 µM against CYP2C8 [8] was less than 10%. Besides, the clearance in data set [9] and in data set [10] was 0.036 µL/min/mg each time. In addition, the inhibition at 100 µM on CYP1A2 is less than 10%; against CYP2B6 [11] it was 38%; against CYP2C9 [12] it was less than 10%; against CYP2C19 (human liver microsomes), less than 10%; against CYP2D6 [13], less than 10%; against CYP3A4 [14], 61%.
Consider `CN(CCOc1ccc(CC2SC(=O)NC2=O)cc1)c1ccccn1` (stereo unspecified) [ROSIGLITAZONE], for which, in the data set on Liver microsome [2], the PB was 516.1 pmol. The Drug metabolism with Liver microsome [3] was 2.2 pmol/min. Further, the inhibition at 10 µM on CYP2C8 [15] is less than 10%. Also, the clearance came to 0.028 µL/min/mg in data set [9] and 0.048 µL/min/mg in [10]. Also, the CLH in the data set with Liver microsome [16] came out at 0.022 µL/min/mg. Also, the inhibition at 100 µM against CYP1A2, on CYP2B6 [11], at CYP2C9 [12] and at CYP2C19 (human liver microsomes) was less than 10% throughout.
In the case of `COc1cc(C(=O)NS(=O)(=O)c2ccccc2C)ccc1Cc1cn(C)c2ccc(NC(=O)OC3CCCC3)cc12` [ZAFIRLUKAST], the inhibition at 10 µM was less than 10% against CYP2B6 [17], 43% at CYP3A4 [4] and less than 10% against CYP2C9 [19]. This molecule displayed a PB in the data set on Liver microsome [2] of 36.4 pmol. The Drug metabolism result with Liver microsome [3] was “metabolite_not_detected”. Further, on CYP2C8 [18], the inhibition at 3 µM is less than 10%. The clearance in data set [9] and in data set [10] was 0.207 µL/min/mg in each case. Also, the inhibition at 100 µM on CYP1A2 is 11%; on CYP2C19 (human liver microsomes) it was less than 10%; against CYP2D6 [13] it was less than 10%.
